Most compounds without a hit are left out; they make up all but 9.2% or so of the library.
HUVEC prolif 384: human endothelial cell proliferation inhibition; viability, % at 10 µM (by protocol); actives 1.1% (n = 86,000); HUVEC proliferation, CellTiter-Glo luminescence, 72 h; hits give low values; AID 648;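 active = viability at or below 30%; inactive = viability above 30%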
ERa coact inh: blocks coactivator binding to human estrogen receptor alpha; P03372; TR-FRET ER-alpha LBD / SRC-1 peptide, estradiol-bound; inhibition, % at 25.6 µM; actives 1.7% (n = 86,000); in the data active = inhibition above about 50%
Lung fibro prol: blocks proliferation of human lung fibroblasts; AID 719; viability, % at 10 µM; LL 47 human lung fibroblast viability, ATP luminescence; hits give low values; actives 1.1% (n = 85,000);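 active = viability at or below 50% in the single dose screen; inactive = viability above 50%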;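 also: compound exposure lasted 72 h before the ATP readout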
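Benchmarks: Cell-only wells, no compound | Test system: LL 47 human lung fibroblasts, passage 12 or lower | Input: 1,150 cells/well | Measured by: CellTiter-Glo luminescence measuring cellular ATP | Medium: IMEM, 15% FBS supplement | Schedule: Overnight attachment after seeding, then 72 h compound exposure at 37 °C | Doses: Compound addition at 0.1% DMSO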
ERb SRC1 inh: ER-beta (human) coactivator binding inhibition | Q92731 | TR-FRET ER-beta LBD / SRC1-Cy5 peptide binding; receptor agonist-loaded with 1 µM estradiol | inhibition, % at 25.6 µM | actives 1.3% (n = 86,000);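 active = compounds whose percent inhibition of the receptor-coactivator binding signal exceeds about 50% in the single-dose screen, limit read from the data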
Target sequence (Q92731 whole entry, looked up, the tested form may be a part): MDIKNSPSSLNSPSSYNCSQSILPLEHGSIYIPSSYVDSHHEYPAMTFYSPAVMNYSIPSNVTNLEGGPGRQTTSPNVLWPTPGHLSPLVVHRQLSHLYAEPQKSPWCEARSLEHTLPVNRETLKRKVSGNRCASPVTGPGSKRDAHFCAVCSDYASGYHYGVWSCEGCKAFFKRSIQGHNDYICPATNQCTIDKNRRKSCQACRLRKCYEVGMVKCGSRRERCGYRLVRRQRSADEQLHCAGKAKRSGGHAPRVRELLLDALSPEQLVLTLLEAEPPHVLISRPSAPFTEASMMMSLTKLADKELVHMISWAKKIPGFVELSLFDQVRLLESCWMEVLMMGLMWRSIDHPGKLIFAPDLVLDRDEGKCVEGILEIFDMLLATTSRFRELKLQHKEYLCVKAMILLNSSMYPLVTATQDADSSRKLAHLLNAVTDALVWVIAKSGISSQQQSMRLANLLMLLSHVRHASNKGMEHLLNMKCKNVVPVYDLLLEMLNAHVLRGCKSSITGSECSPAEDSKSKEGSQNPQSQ
ERa coact pot: ER-alpha (human) coactivator binding potentiation; P03372; TR-FRET ERalpha-LBD/SRC-Cy5 coactivator binding, 2 h; 100 = basal binding, no effect; coactivator binding (% of control), % at 25.6 µM; actives 1.3% (n = 86,000); AID 639; in the data active = activity above about 200%;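 also: binding measured in presence of low estradiol as agonist stimulus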
H69AR inhibit: blocks growth of human H69AR lung tumor cells. H69AR lung tumor viability, ATP luminescence, 72 h; hits give low values. viability, % at 10 µM. actives 6% (n = 85,000);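 active = viability at or below 40%; inactive = viability above 40%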;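 also: multidrug resistant small cell line overexpressing MRP-1 efflux transporter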
Large screens that a line does not name were inactive; [ ] = remark or other dose.

CC1C(O)=C(c2nc3ccccc3[nH]2)C(=N)N1c1ccccc1 (configuration not stated)	H69AR inhibit 22.1
CCS(=O)(=O)NCCc1cc2c(OC)ccc(OC)c2[nH]c1=O	none
COCCn1nnnc1C(c1cc2ccc(C)cc2[nH]c1=O)N(Cc1ccco1)Cc1cccs1 (configuration not stated)	none
COCCCNC(=O)c1ccc2c(=O)n(Cc3ccc4c(c3)OCO4)c(=S)[nH]c2c1	HUVEC prolif 384 22, ERa coact inh 58
CCCc1nnc(NC(=O)c2c(O)c3cccc4c3n(c2=O)CC4)s1	H69AR inhibit 18
CSc1ccccc1NC(=O)c1ccncc1	none
Cc1ccc(NC(=O)C2CCN(C(=O)NC3CCCCC3)CC2)cc1	none
CCOC(=O)/C(C(C)=O)=C1/OC(=O)c2ccccc21	none
CO/N=C/C(=N\Nc1ccc(OC)cc1)C(=O)c1ccc(OC)cc1	H69AR inhibit 24
CCOc1ccc2[nH]c(=O)c(=O)[nH]c2c1	ERa coact inh 52.0[fluorescence artefact?], ERb SRC1 inh 54.4
CCOc1ccc(-c2cc(CCCC(=O)NCc3cccnc3)no2)cc1	none
Nc1cc(CN2C(=O)c3ccccc3C2=O)cc(Cl)c1O	H69AR inhibit 34
O=C(COC(=O)CN1C(=O)c2ccccc2C1=O)Nc1ncc(Cl)cc1Cl	ERa coact inh 60.0[fluorescence artefact?], ERb SRC1 inh 55.8
CCCn1c(N2CCN(C(=O)N3CCCCC3)CC2)nc2ccccc21	none
CCC(=O)Nc1cccc(NC(=O)CN2CCN(c3ccccc3OC)CC2)c1	none
O=C1NC(=S)SC1=C1CCCC1	ERb SRC1 inh 56
C=CCNc1nc(-c2cccc(OC)c2O)nc2ccccc12	ERa coact inh 58
O=C(COC(=O)c1ccccc1NC(=O)c1ccco1)NCc1ccc2c(c1)OCO2	none
O=C(CN1C(=O)NC2(CCc3ccccc32)C1=O)c1ccc2c(c1)OCCO2 (configuration not stated)	none
COc1cc(C2C(C#N)=C(N)Oc3cc(N)ccc32)cc(OC)c1OC (configuration not stated)	H69AR inhibit 29
COc1ccc(NC(=O)c2ccc(S(=O)(=O)N3CCOCC3)cc2)c(OC)c1	none
O=C1N(CC(=O)N2CCc3ccccc32)CCN1Cc1ccccc1Cl	none
CCOc1ccc2[nH]c(=O)c(CN(CCc3ccccc3)C(=O)c3cnccn3)cc2c1	none
O=C(Nc1ccc(N2C(=O)C3C4C=CC(C4)C3C2=O)cc1)Nc1cccnc1 (configuration not stated)	none
CCOC(=O)Cn1nnnc1C(CC)N(Cc1ccccc1)Cc1cc2cc(C)ccc2[nH]c1=O (configuration not stated)	none
C=CCc1c(C)nc(SC)nc1Nc1ccc(C)cc1	none
COc1ccc(-c2noc(-c3ccc(Br)o3)n2)cc1OC	HUVEC prolif 384 28.9, ERa coact pot 386.7[fluorescence artefact?]
Cn1c(SCC(=O)c2ccc3c(c2)OCCO3)nnc1C1CC1	none
CCc1nnc(NC(=O)c2c(O)c3cccc4c3n(c2=O)CC4)s1	H69AR inhibit 1.8
CCOC(=O)c1c(NC(=O)c2nn(CC)cc2Br)c(C#N)nn1-c1ccccc1	H69AR inhibit 40
N=c1c2c(ncn1CCN1CCOCC1)Oc1ccc3ccccc3c1C2c1ccccc1 (configuration not stated)	HUVEC prolif 384 6.1, H69AR inhibit 2.3
COCCCNC(=O)c1ccc(Cn2c(=O)c3ccccc3n(Cc3cc(C)ccc3C)c2=O)cc1	H69AR inhibit 39.2
Cc1ccc(CSc2nc3ccccc3c(=O)n2CCCC(=O)NCc2ccco2)cc1	H69AR inhibit 29.0
Cc1ccc(NC(=S)NC(NC(=O)c2ccco2)C(Cl)(Cl)Cl)cc1 (configuration not stated)	H69AR inhibit 22.3
CCOC(=O)N1CCN(C(=O)c2ccc3c(=O)n(Cc4ccccc4OC)c(=S)[nH]c3c2)CC1	H69AR inhibit 34
CCOC(=O)c1ccccc1NC(=O)Cn1cnc2c(cnn2C(C)(C)C)c1=O	H69AR inhibit 37
CCOC(=O)N/N=C\c1ccc([N+](=O)[O-])o1	none
O=C(CNc1cccc2ccccc12)N/N=C/C(Br)=C/c1ccccc1	H69AR inhibit 25
C=C(C)Cn1c(SCC(=O)O)nc2c1c(=O)[nH]c(=O)n2C	none
Cc1cc(C(=O)CSc2nnc(Nc3ccccc3)s2)c(C)n1CC1CCCO1 (configuration not stated)	none
O=C1CC(c2ccco2)=Nc2ccccc2N1	none
CN1C(=O)C(=C2CCCCCC2)SC1=S	none
CC(O)/C=C/c1ccc2ccccc2n1 (configuration not stated)	H69AR inhibit 23
CCC(Sc1nc2ccccc2s1)C(=O)Nc1cc(C)on1 (configuration not stated)	none
O=C1CCCC2=C1C(c1ccco1)Nc1ccc(C(=O)c3ccccc3)cc1N2 (configuration not stated)	H69AR inhibit 12.9
CCC(C)N1CC(O)=C(c2nc3ccccc3[nH]2)C1=N (configuration not stated)	none
COc1cccc(NC(=O)Cn2c(=O)c3c(ncn3Cc3ccccc3)n(Cc3ccccc3)c2=O)c1	none
COC(=O)/C=c1\sc2ncnn2c1=O	H69AR inhibit 7.9
Cc1ccc(-n2c(SCc3cc(=O)n4ccsc4n3)nnc2-c2cccnc2)c(C)c1	ERa coact inh 75[fluorescence artefact?], ERb SRC1 inh 62
Cc1cc2oc3c(c(=O)c2cc1C)C(c1cccc(Br)c1)N(Cc1ccco1)C3=O (configuration not stated)	H69AR inhibit 4.5
COc1cc(C2C(C#N)=C(N)Oc3cc(C)oc(=O)c32)cc2c1OCO2 (configuration not stated)	ERa coact inh 70, ERb SRC1 inh 62
COC(=O)CS(=O)(=O)c1nnc([C@H](Cc2ccccc2)NC(=O)OC(C)(C)C)o1	Lung fibro prol 0.9, H69AR inhibit 0.3
Cc1ccc(-c2nc(N/N=C/c3cccnc3)c3ccccc3n2)cc1	H69AR inhibit 25.6
COc1ccc(N2C(=O)CC(Sc3nc(C)c4c(n3)CCCC4)C2=O)cc1 (configuration not stated)	H69AR inhibit 24.8
CCOC(=O)c1ccccc1NC(=O)c1ccc(N(C)S(C)(=O)=O)cc1	H69AR inhibit 27
COc1cc(/C=N/n2c(C)nnc2C)cc(OC)c1OC	none
Nc1nc2n(n1)C(c1ccc(F)cc1)CC(c1ccc(F)cc1)N2 (configuration not stated)	none
CCc1ccc(NC(=O)N(C2CCC(C)CC2)C2CCN(C(C)=O)CC2)cc1 (configuration not stated)	none
CCCCn1nnnc1SCC(=O)NCc1ccccc1	none
COCCn1c(SCC(=O)Nc2ccc(S(=O)(=O)N(C)C)cc2)nc2ccccc21	H69AR inhibit 34.8
O=C1C=C(Nc2ccc(Cl)cc2)CC(c2ccco2)C1 (configuration not stated)	H69AR inhibit 25.5
Cc1ccc2nc3c(c(N)c2c1)CCN3c1ccccc1	none
CCCCOc1ccc(Cl)cc1CSc1nnc(CC)n1N	none
Cc1ccc(S(=O)(=O)Nc2ccc3c(c2)nc(CN2CCCC2)n3C)cc1	none
COc1cc2[nH]c3c(N4CCN(c5ccc(Cl)cc5)CC4)ncnc3c2cc1OC	H69AR inhibit 6.9
CCc1ccc(CNC(=O)C2CCC(=O)N2C2CCCCC2)cc1 (configuration not stated)	none

Screening data from PubChem.
